Active and inactive are the calls of the source. No cut-off for these calls is given here. Bridge positions count the residues as written; N and C are the ends. Peptide text beside a SMILES is read from it.

Experiment [1] has as its target Alpha-synuclein (Homo sapiens) (UniProt P37840). Nature of the experiment: Inhibition of alpha-synuclein-mediated dopaminergic neurodegeneration in Caenorhabditis elegans transfected with human alpha-synuclein. In short, it runs like this: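 Age-synchronized transgenic worms expressing α-syn and GFP from the Pdat-1 promoter in DA neurons, with extrachromosomal mCP arrays; three independent lines per strain. Six anterior DA neurons (4 CEP, 2 ADE) scored at day 7 on 2% agarose pads with 2 mM levamisole, by epifluorescence. An animal with any dendrite, axon or cell body loss counted as degenerating. 30 worms per trial, three trials per line.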

For experiment [2], the target named is Huntingtin (Homo sapiens) (UniProt P42858). Nature of the experiment: Inhibition of huntingtin-mediated toxicity in yeast transfected with human huntingtin by spotting assay.
Sequence of Huntingtin (Homo sapiens) (P42858 whole entry): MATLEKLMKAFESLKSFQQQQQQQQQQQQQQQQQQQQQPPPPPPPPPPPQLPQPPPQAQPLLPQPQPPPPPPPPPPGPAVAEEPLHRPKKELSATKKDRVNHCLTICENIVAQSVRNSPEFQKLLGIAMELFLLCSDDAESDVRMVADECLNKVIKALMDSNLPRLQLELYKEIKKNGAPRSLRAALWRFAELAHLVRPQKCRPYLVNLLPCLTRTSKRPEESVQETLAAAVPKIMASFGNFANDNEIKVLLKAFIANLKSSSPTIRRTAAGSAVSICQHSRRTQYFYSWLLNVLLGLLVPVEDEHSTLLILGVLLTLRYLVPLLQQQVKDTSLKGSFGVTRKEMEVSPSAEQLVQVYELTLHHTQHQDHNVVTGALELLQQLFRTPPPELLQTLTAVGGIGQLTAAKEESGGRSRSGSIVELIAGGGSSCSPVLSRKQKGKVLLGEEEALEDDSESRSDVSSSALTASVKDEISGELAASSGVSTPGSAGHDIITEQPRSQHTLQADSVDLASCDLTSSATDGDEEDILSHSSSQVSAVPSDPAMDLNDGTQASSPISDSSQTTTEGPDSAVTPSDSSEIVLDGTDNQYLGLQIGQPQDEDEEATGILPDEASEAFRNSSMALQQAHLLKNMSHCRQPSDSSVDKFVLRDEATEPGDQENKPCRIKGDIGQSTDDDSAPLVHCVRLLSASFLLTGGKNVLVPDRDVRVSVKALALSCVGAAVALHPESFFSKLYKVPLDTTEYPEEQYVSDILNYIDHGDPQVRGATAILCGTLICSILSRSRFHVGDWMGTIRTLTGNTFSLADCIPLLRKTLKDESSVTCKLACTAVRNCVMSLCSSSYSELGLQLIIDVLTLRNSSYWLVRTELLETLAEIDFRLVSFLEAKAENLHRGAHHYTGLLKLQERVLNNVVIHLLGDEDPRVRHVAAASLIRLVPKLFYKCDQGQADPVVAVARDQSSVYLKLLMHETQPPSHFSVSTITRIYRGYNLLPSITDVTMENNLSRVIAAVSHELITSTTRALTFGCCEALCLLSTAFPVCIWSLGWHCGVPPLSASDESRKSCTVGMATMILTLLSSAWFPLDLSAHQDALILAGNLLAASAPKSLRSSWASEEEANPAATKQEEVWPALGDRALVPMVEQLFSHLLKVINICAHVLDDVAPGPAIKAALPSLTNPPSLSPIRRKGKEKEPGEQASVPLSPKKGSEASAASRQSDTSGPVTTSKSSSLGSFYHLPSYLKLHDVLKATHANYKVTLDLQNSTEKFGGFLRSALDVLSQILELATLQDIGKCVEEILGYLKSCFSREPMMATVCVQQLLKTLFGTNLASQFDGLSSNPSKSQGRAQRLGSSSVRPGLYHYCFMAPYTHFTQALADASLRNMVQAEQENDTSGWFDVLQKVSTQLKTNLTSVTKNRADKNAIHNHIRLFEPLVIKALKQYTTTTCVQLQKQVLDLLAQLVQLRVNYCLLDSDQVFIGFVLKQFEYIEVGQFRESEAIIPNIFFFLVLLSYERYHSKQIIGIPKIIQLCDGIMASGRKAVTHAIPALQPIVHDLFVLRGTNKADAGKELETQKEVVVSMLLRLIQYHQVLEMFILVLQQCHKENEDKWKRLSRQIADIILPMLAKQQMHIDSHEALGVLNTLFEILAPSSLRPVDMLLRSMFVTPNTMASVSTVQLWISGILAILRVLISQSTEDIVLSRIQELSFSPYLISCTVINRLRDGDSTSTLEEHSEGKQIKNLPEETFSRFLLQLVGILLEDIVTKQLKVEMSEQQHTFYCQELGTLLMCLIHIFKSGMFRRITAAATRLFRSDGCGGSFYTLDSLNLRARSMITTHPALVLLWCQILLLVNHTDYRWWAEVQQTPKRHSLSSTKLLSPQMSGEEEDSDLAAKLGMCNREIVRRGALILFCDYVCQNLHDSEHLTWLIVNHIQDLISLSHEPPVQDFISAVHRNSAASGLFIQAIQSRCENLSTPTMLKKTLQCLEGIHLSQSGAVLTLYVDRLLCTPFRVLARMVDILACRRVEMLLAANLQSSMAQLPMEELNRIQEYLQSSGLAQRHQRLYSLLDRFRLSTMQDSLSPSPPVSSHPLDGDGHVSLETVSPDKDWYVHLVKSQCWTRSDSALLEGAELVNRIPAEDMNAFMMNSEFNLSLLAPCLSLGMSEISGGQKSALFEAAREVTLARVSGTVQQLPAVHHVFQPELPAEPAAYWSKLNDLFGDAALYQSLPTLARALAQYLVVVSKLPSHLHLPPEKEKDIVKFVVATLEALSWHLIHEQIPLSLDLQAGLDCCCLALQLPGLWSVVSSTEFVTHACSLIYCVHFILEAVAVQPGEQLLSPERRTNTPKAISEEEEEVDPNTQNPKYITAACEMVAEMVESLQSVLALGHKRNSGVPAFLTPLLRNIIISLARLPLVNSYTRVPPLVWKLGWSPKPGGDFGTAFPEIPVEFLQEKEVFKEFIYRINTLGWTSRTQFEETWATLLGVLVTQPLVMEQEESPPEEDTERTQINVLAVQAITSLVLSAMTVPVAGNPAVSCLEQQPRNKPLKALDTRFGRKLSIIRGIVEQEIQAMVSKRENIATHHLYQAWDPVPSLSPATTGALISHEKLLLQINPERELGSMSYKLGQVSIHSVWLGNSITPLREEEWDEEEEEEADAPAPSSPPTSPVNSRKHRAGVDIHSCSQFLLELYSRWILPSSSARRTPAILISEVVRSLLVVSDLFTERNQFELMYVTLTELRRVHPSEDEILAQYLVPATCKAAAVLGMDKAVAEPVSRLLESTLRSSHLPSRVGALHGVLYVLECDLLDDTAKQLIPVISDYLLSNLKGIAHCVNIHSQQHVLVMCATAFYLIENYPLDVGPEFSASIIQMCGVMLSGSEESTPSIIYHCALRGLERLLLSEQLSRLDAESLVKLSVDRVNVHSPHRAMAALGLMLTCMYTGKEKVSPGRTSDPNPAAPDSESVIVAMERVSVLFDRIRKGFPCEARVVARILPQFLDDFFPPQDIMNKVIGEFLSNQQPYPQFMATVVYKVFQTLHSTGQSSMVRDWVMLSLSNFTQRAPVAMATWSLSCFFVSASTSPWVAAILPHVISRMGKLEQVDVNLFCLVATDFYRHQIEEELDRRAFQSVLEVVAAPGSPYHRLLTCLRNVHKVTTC
The next experiment has as its system Saccharomyces cerevisiae. Nature of the experiment: Effect on lacZ expression in yeast after 36 to 48 hrs by Gal1 reporter gene assay. The experiment is classed as functional, organism-based. The essentials:
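GAL1::LacZ yeast (freshly integrated) grown on galactose plates; single colonies picked at 36–48 h, washed, normalized to OD600 0.4–0.8. CPRG substrate buffer (100 mM HEPES pH 7.25, 150 mM NaCl, 0.5% SDS, 0.75 mg/mL CPRG) added, shaken 30–120 min at room temperature. Absorbance read at 578 nm and corrected for yeast optical density.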
In general terms: In a reporter assay the amount or activity of a reporter protein is the signal.

Experiment [3] has as its target Alpha-synuclein (Homo sapiens) (UniProt P37840). Nature of the experiment: Inhibition of alpha-synuclein-mediated toxicity in yeast transfected with human alpha-synuclein by spotting assay. In short, it runs like this: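 Haploid W303 IntTox strain carrying integrated GAL1-driven human α-syn-YFP, transformed with CP plasmids by lithium acetate heat shock. At least three independent transformants tested. Cells serially diluted and plated on galactose medium to induce α-syn, then growth scored.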

For experiment [4] the target is unchanged. Nature of the experiment: Inhibition of human alpha-synuclein-mediated accumulation of stalled vesicle pools in yeast transfected with human alpha-synuclein after 8 to 12 hrs by electron microscopy.

As for `CC(C)C[C@H](NC(=O)[C@H](C)NC(=O)[C@H](C)N)C(=O)N[C@@H](CS)C(=O)N[C@@H](CC(=O)O)C(=O)N1CCC[C@H]1C(=O)N[C@@H](Cc1c[nH]c2ccccc12)C(=O)N[C@@H](Cc1c[nH]c2ccccc12)C(=O)O` (H-AALCDPWW-OH), the inhibition result in experiment [1] is “inactive”.

`CC(C)[C@H](NC(=O)[C@H](CCCNC(=N)N)NC(=O)[C@@H](NC(=O)[C@H](CO)NC(=O)[C@H](CS)NC(=O)[C@H](Cc1c[nH]c2ccccc12)NC(=O)[C@@H]1CCCN1C(=O)[C@H](C)N)[C@@H](C)O)C(=O)O` (H-APWCSTRV-OH): the inhibition entry in experiment [1] is “inactive”.

For `CC(C)C[C@@H]1NC(=O)[C@H](C)NC(=O)[C@@H](N)CSSC[C@@H](C(=O)N[C@@H](CC(=O)O)C(=O)N2CCC[C@H]2C(=O)N[C@@H](Cc2c[nH]c3ccccc23)C(=O)N[C@@H](Cc2c[nH]c3ccccc23)C(=O)O)NC1=O` (H-CALCDPWW-OH; disulfide 1-4), in experiment [1], the percent of animals without neurodegeneration worked out at 24%. Moreover, the result (in experiment [2]; in the experiment with Saccharomyces cerevisiae; in experiment [4]) was inactive. Besides, in experiment [3], the inhibition result was “Active”.

For `CC(C)[C@H](NC(=O)[C@H](CCCNC(=N)N)NC(=O)[C@H](C)NC(=O)[C@H](CO)NC(=O)[C@@H]1CSSC[C@H](N)C(=O)N2CCC[C@H]2C(=O)N[C@@H](Cc2c[nH]c3ccccc23)C(=O)N1)C(=O)O` (H-CPWCSARV-OH; disulfide 1-4), the inhibition entry in experiment [3] was “Active”.

Take `CC(C)[C@H](NC(=O)[C@H](CCCNC(=N)N)NC(=O)CNC(=O)[C@H](CO)NC(=O)[C@@H]1CSSC[C@H](N)C(=O)N2CCC[C@H]2C(=O)N[C@@H](Cc2c[nH]c3ccccc23)C(=O)N1)C(=O)O` (H-CPWCSGRV-OH; disulfide 1-4): the inhibition result in experiment [3] was “Active”.

For `CC(C)[C@H](NC(=O)[C@H](CCCNC(=N)N)NC(=O)[C@@H](NC(=O)[C@H](CO)NC(=O)[C@@H]1CSSC[C@H](N)C(=O)N2CCC[C@H]2C(=O)N[C@@H](Cc2c[nH]c3ccccc23)C(=O)N1)[C@@H](C)O)C(=O)O` (H-CPWCSTRV-OH; disulfide 1-4), the percent of animals without neurodegeneration in experiment [1] is 26%. In addition, the outcome (in experiment [2]; with Saccharomyces cerevisiae; in experiment [4]) was inactive. In experiment [3], the inhibition entry was “Active”.

(Values after ChEMBL document CHEMBL1212724, “Rapid selection of cyclic peptides that reduce alpha-synuclein toxicity in yeast and animal models” (Nat Chem Biol, 2009).)
